# Measured values as given in PMC11671551 (Cancer Chemotherapy and Pharmacology, 2024).
# Read-outs that look alike come from different tables or passages of the source.
# Assays:
# [1] = assay type: in vivo, human; settings: for Serum concentration, mean: trough
# Procedure, shortened: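 mRCC patients recruited prospectively (March 2020–January 2022) on oral sunitinib, 2 weeks on/1 week off, with physician-set dose. Blood (5 mL) was drawn at outpatient visits 7–14 days into each cycle, 24 h post-dose or just before the next dose. It was spun at 1,500 ×g, 4 °C, 10 min, and the serum stored at -25 °C. Parent drug, N-desethyl and N-oxide were quantified by LC-MS/MS (LLOQ 2.5, 2.5, 0.1 ng/mL). Concentration/dose ratios were correlated with treatment duration by Pearson.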
# [2] = population pharmacokinetic analysis, patient weighing 100 kg; cited from earlier work
# [3] = Adverse events in mRCC patients receiving long-term sunitinib; assay type: in vivo, human
# [4] = Pt1, maintenance dose 25 mg, 421–630 days after initiation
# [5] = Pt1, maintenance dose 25 mg, 631–840 days after initiation
# [6] = Pt1, maintenance dose 25 mg, 841–1050 days after initiation
# [7] = Pt1, maintenance dose 25 mg, 1051–1260 days after initiation
# [8] = Pt1, maintenance dose 25 mg, 1261–1470 days after initiation
# [9] = Pt2, maintenance dose 25 mg, 631–840 days after initiation
# [10] = Pt2, maintenance dose 25 mg, 841–1050 days after initiation
# [11] = Pt3, maintenance dose 25 mg, 1051–1260 days after initiation
# [12] = Pt3, maintenance dose 25 mg, 1261–1470 days after initiation
# [13] = Pt3, maintenance dose 25 mg, 1471–1680 days after initiation
# [14] = Pt3, maintenance dose 25 mg, 1681–1890 days after initiation
# [15] = Pt4, maintenance dose 25 mg, 1891–2100 days after initiation
# [16] = Pt5, maintenance dose 37.5 mg, 1261–1470 days after initiation
# [17] = Pt5, maintenance dose 37.5 mg, 1471–1680 days after initiation
# [18] = Pt5, maintenance dose 37.5 mg, 1681–1890 days after initiation
# [19] = Pt6, maintenance dose 50 mg, 0–210 days after initiation
# [20] = Pt6, maintenance dose 50 mg, 211–420 days after initiation
# [21] = Pt6, maintenance dose 50 mg, 421–630 days after initiation
# [22] = Pt7, maintenance dose 25 mg, 0–210 days after initiation
# [23] = after follow-up, sunitinib C/D decreased group (n=3)
# [24] = after follow-up, sunitinib C/D non-decreased group (n=4)
# [25] = baseline, sunitinib C/D decreased group (n=3)
# [26] = baseline, sunitinib C/D non-decreased group (n=4)
# [27] = sunitinib C/D decreased group (n=3)
# [28] = sunitinib C/D non-decreased group (n=4)
smiles,measurement,setting,value
CCNCCNC(=O)c1c(C)[nH]c(/C=C2\C(=O)Nc3ccc(F)cc32)c1C [N-desethyl sunitinib],Pearson's correlation coefficient r between C/D ratio and treatment duration,[1]; Pt1,-0.282
same,"Serum concentration, mean",[1]; [4],9.0 ng/mL
same,"Serum concentration, mean",[1]; [5],11.0 ng/mL
same,"Serum concentration, mean",[1]; [6],10.4 ng/mL
same,"Serum concentration, mean",[1]; [7],9.6 ng/mL
same,"Serum concentration, mean",[1]; [8],6.9 ng/mL
same,Pearson's correlation coefficient r between C/D ratio and treatment duration,[1]; Pt2,-0.500
same,"Serum concentration, mean",[1]; [9],22.7 ng/mL
same,"Serum concentration, mean",[1]; [10],20.9 ng/mL
same,"Serum concentration, mean",[1]; [11],13.2 ng/mL
same,"Serum concentration, mean",[1]; [12],12.5 ng/mL
same,"Serum concentration, mean",[1]; [13],15.5 ng/mL
same,"Serum concentration, mean",[1]; [14],14.6 ng/mL
same,"Serum concentration, mean",[1]; [15],11.0 ng/mL
same,"Serum concentration, mean",[1]; [16],12.6 ng/mL
same,"Serum concentration, mean",[1]; [17],12.1 ng/mL
same,"Serum concentration, mean",[1]; [18],14.7 ng/mL
same,"Serum concentration, mean",[1]; [19],30.4 ng/mL
same,"Serum concentration, mean",[1]; [20],27.7 ng/mL
same,"Serum concentration, mean",[1]; [21],30.4 ng/mL
same,"Serum concentration, mean",[1]; [22],17.8 ng/mL
same,"N-desethyl sunitinib/sunitinib concentration ratio, median (min–max)",[1]; [23],0.29 (0.26–0.63)
same,"N-desethyl sunitinib/sunitinib concentration ratio, median (min–max)",[1]; [24],0.30 (0.16–0.54)
same,"N-desethyl sunitinib/sunitinib concentration ratio, median (min–max)",[1]; [25],0.28 (0.23–0.46)
same,"N-desethyl sunitinib/sunitinib concentration ratio, median (min–max)",[1]; [26],0.30 (0.19–0.44)
"CC[N+]([O-])(CC)CCNC(=O)c1c(C)[nH]c(/C=C2\C(=O)Nc3ccc(F)cc32)c1C [Sunitinib N-oxide, sunitinib N-oxide]",Pearson's correlation coefficient r between C/D ratio and treatment duration,[1]; Pt1,-0.756
same,"Serum concentration, mean",[1]; [4],0.68 ng/mL
same,"Serum concentration, mean",[1]; [5],0.59 ng/mL
same,"Serum concentration, mean",[1]; [6],0.40 ng/mL
same,"Serum concentration, mean",[1]; [7],0.29 ng/mL
same,"Serum concentration, mean",[1]; [8],0.10 ng/mL
same,Pearson's correlation coefficient r between C/D ratio and treatment duration,[1]; Pt2,-0.838
same,"Serum concentration, mean",[1]; [9],1.10 ng/mL
same,"Serum concentration, mean",[1]; [10],0.71 ng/mL
same,"Serum concentration, mean",[1]; [11],0.99 ng/mL
same,"Serum concentration, mean",[1]; [12],0.58 ng/mL
same,"Serum concentration, mean",[1]; [13],0.53 ng/mL
same,"Serum concentration, mean",[1]; [14],0.32 ng/mL
same,"Serum concentration, mean",[1]; [15],1.35 ng/mL
same,"Serum concentration, mean",[1]; [16],0.56 ng/mL
same,"Serum concentration, mean",[1]; [17],0.57 ng/mL
same,"Serum concentration, mean",[1]; [18],0.36 ng/mL
same,Pearson's correlation coefficient r between C/D ratio and treatment duration,[1]; Pt6,-0.752
same,"Serum concentration, mean",[1]; [19],0.56 ng/mL
same,"Serum concentration, mean",[1]; [20],0.55 ng/mL
same,"Serum concentration, mean",[1]; [21],0.17 ng/mL
same,"Serum concentration, mean",[1]; [22],0.24 ng/mL
same,"Sunitinib N-oxide/sunitinib concentration ratio, median (min–max)",[1]; [23],0.004 (0.004–0.009)
same,"Sunitinib N-oxide/sunitinib concentration ratio, median (min–max)",[1]; [24],0.006 (0.004–0.029)
same,"Sunitinib N-oxide/sunitinib concentration ratio, median (min–max)",[1]; [25],0.013 (0.010–0.021)
same,"Sunitinib N-oxide/sunitinib concentration ratio, median (min–max)",[1]; [26],0.016 (0.014–0.026)
"CCN(CC)CCNC(=O)c1c(C)[nH]c(/C=C2\C(=O)Nc3ccc(F)cc32)c1C [Sunitinib, sunitinib, reference compound]",Pearson's correlation coefficient r between C/D ratio and treatment duration,[1]; Pt1,-0.608
same,"Serum concentration, mean",[1]; [4],44.0 ng/mL
same,"Serum concentration, mean",[1]; [5],48.3 ng/mL
same,"Serum concentration, mean",[1]; [6],41.2 ng/mL
same,"Serum concentration, mean",[1]; [7],33.1 ng/mL
same,"Serum concentration, mean",[1]; [8],26.2 ng/mL
same,Pearson's correlation coefficient r between C/D ratio and treatment duration,[1]; Pt2,-0.555
same,"Serum concentration, mean",[1]; [9],86.7 ng/mL
same,"Serum concentration, mean",[1]; [10],73.5 ng/mL
same,"Serum concentration, mean",[1]; [11],59.5 ng/mL
same,"Serum concentration, mean",[1]; [12],54.9 ng/mL
same,"Serum concentration, mean",[1]; [13],64.1 ng/mL
same,"Serum concentration, mean",[1]; [14],54.1 ng/mL
same,"Serum concentration, mean",[1]; [15],54.5 ng/mL
same,"Serum concentration, mean",[1]; [16],42.2 ng/mL
same,"Serum concentration, mean",[1]; [17],44.7 ng/mL
same,"Serum concentration, mean",[1]; [18],39.4 ng/mL
same,Pearson's correlation coefficient r between C/D ratio and treatment duration,[1]; Pt6,-0.590
same,"Serum concentration, mean",[1]; [19],71.0 ng/mL
same,"Serum concentration, mean",[1]; [20],65.8 ng/mL
same,"Serum concentration, mean",[1]; [21],37.5 ng/mL
same,"Serum concentration, mean",[1]; [22],31.1 ng/mL
same,Maximum variation in Vd/F,[2],14%
same,Patients with grade 2 or higher anorexia,"[3]; all 7 patients, five patients",71.4%
same,Patients with anorexia (any grade),"[3]; all 7 patients, six patients",85.7%
same,"Anorexia Grade 0, number of patients",[3]; [27],1 n
same,"Anorexia Grade 1, number of patients",[3]; [27],0 n
same,"Anorexia Grade 2, number of patients",[3]; [27],1 n
same,"Anorexia Grade 3, number of patients",[3]; [27],1 n
same,"Diarrhea Grade 0, number of patients",[3]; [27],2 n
same,"Diarrhea Grade 1, number of patients",[3]; [27],1 n
same,"Anorexia Grade 0, number of patients",[3]; [28],0 n
same,"Anorexia Grade 1, number of patients",[3]; [28],1 n
same,"Anorexia Grade 2, number of patients",[3]; [28],2 n
same,"Anorexia Grade 3, number of patients",[3]; [28],1 n
same,"Diarrhea Grade 0, number of patients",[3]; [28],2 n
same,"Diarrhea Grade 1, number of patients",[3]; [28],2 n
